Measurements from ChEMBL document CHEMBL1240415, “Design, synthesis and antimicrobial activities of some new quinoline derivatives carrying 1,2,3-triazole moiety” (2010).
In brackets after ≈: the same amount, converted by molar mass.

Key:
Format in all cases: functional
Staphylococcus aureus = experiment: Antibacterial activity against Staphylococcus aureus ATTC 25923 after 3 to 4 days by serial plate dilution method; conditions: for MIC: Staphylococcus aureus, ATTC 25923
Method in brief: (§1)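 Serial dilutions in Mueller-Hinton broth in tubes, pH adjusted to 5.0 with phosphate buffer. Inoculated with a standardized bacterial suspension and incubated 16–18 h at 37 °C. MIC is the lowest concentration with no visible growth, tested over 6.25–100 µg/mL. Zones come from an agar well diffusion assay: compounds in DMSO are added to wells in seeded agar, DMSO control, triplicate plates, 37 °C for 3–4 days, inhibition zone diameter in mm.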

Escherichia coli = experiment: Antibacterial activity against Escherichia coli ATTC 25922 after 3 to 4 days by serial plate dilution method; conditions: for MIC: Escherichia coli, ATTC 25922; method in brief: as §1
Pseudomonas aeruginosa = experiment: Antibacterial activity against Pseudomonas aeruginosa ATCC 27853 after 3 to 4 days by serial plate dilution method; conditions: for MIC: Pseudomonas aeruginosa, ATCC 27853; method in brief: as §1
Klebsiella pneumoniae = experiment: Antibacterial activity against recultured Klebsiella pneumoniae after 3 to 4 days by serial plate dilution method; conditions: for MIC: Klebsiella pneumoniae; method in brief: as §1
Streptococcus pyogenes = experiment: Antibacterial activity against Streptococcus pyogenes after 3 to 4 days by serial plate dilution method; conditions: for MIC: Streptococcus pyogenes; method in brief: as §1
Aspergillus flavus = experiment: Antifungal activity against Aspergillus flavus NCIM 524 after 3 to 4 days by serial plate dilution method; conditions: for MIC: Aspergillus flavus, NCIM 524
Method in brief: (§2)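 Sabouraud agar made from peptone, glucose and agar in water, pH 5.7. Fungal spores suspended in normal saline and used to lawn the plates, which were dried 1 h at 37 °C. Wells punched and compounds added in DMSO, with a DMSO solvent control. Triplicate plates held at 37 °C for 3–4 days. Read-out is inhibition zone diameter.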

Aspergillus fumigatus = experiment: Antifungal activity against Aspergillus fumigatus NCIM 902 after 3 to 4 days by serial plate dilution method; conditions: for MIC: Aspergillus fumigatus, NCIM 902; method in brief: as §2
Talaromyces marneffei = experiment: Antifungal activity against recultured Penicillium marneffei after 3 to 4 days by serial plate dilution method; conditions: for MIC: Talaromyces marneffei; method in brief: as §2
[1] = tested on: Trichophyton mentagrophytes; experiment: Antifungal activity against recultured Trichophyton mentagrophytes after 3 to 4 days by serial plate dilution method; conditions: for MIC: Trichophyton mentagrophytes; method in brief: as §2
Candida albicans = experiment: Antifungal activity against Candida albicans after 3 to 4 days by serial plate dilution method; conditions: for MIC: Candida albicans; method in brief: as §2

| Compound | diameter of the inhibition zone (DIZ) (Staphylococcus aureus) | MIC (Staphylococcus aureus) | diameter of the inhibition zone (DIZ) (Escherichia coli) | MIC (Escherichia coli) | diameter of the inhibition zone (DIZ) (Pseudomonas aeruginosa) | MIC (Pseudomonas aeruginosa) | diameter of the inhibition zone (DIZ) (Klebsiella pneumoniae) | MIC (Klebsiella pneumoniae) | diameter of the inhibition zone (DIZ) (Streptococcus pyogenes) | MIC (Streptococcus pyogenes) | diameter of the inhibition zone (DIZ) (Aspergillus flavus) | MIC (Aspergillus flavus) | diameter of the inhibition zone (DIZ) (Aspergillus fumigatus) | MIC (Aspergillus fumigatus) | diameter of the inhibition zone (DIZ) (Talaromyces marneffei) | MIC (Talaromyces marneffei) | diameter of the inhibition zone (DIZ) [1] | MIC [1] | diameter of the inhibition zone (DIZ) (Candida albicans) | MIC (Candida albicans) |
| --- | --- | --- | --- | --- | --- | --- | --- | --- | --- | --- | --- | --- | --- | --- | --- | --- | --- | --- | --- | --- |
| COc1ccc2nc(C)cc(-n3cc(CNC4CC4)nn3)c2c1 | 16 mm | 6.25 µg/mL (≈ 20.2 µM) | 16 mm | 6.25 µg/mL (≈ 20.2 µM) | 12 mm | 6.25 µg/mL (≈ 20.2 µM) | 18 mm | 6.25 µg/mL (≈ 20.2 µM) | 12 mm | 6.25 µg/mL (≈ 20.2 µM) | 14 mm | 6.25 µg/mL (≈ 20.2 µM) | 18 mm | 6.25 µg/mL (≈ 20.2 µM) | 18 mm | 6.25 µg/mL (≈ 20.2 µM) | 15 mm | 6.25 µg/mL (≈ 20.2 µM) | 13 mm | 6.25 µg/mL (≈ 20.2 µM) |
| COc1ccc2nc(C)cc(-n3cc(CNC4CCCC4)nn3)c2c1 | 12 mm | 6.25 µg/mL (≈ 18.5 µM) | 12 mm | 6.25 µg/mL (≈ 18.5 µM) | 12 mm | 6.25 µg/mL (≈ 18.5 µM) | 14 mm | 6.25 µg/mL (≈ 18.5 µM) | 12 mm | 6.25 µg/mL (≈ 18.5 µM) | 10 mm | 6.25 µg/mL (≈ 18.5 µM) | 14 mm | 6.25 µg/mL (≈ 18.5 µM) | 10 mm | 6.25 µg/mL (≈ 18.5 µM) | 10 mm | 6.25 µg/mL (≈ 18.5 µM) | 10 mm | 6.25 µg/mL (≈ 18.5 µM) |
| COc1ccc2nc(C)cc(-n3cc(CN(C)C)nn3)c2c1 | 16 mm | 6.25 µg/mL (≈ 21 µM) | 14 mm | 6.25 µg/mL (≈ 21 µM) | 14 mm | 6.25 µg/mL (≈ 21 µM) | 16 mm | 6.25 µg/mL (≈ 21 µM) | 14 mm | 6.25 µg/mL (≈ 21 µM) | 12 mm | 6.25 µg/mL (≈ 21 µM) | 16 mm | 6.25 µg/mL (≈ 21 µM) | 18 mm | 6.25 µg/mL (≈ 21 µM) | 10 mm | 6.25 µg/mL (≈ 21 µM) | 10 mm | 6.25 µg/mL (≈ 21 µM) |
| CCN(CC)Cc1cn(-c2cc(C)nc3ccc(OC)cc23)nn1 | 12 mm | 6.25 µg/mL (≈ 19.2 µM) | 14 mm | 6.25 µg/mL (≈ 19.2 µM) | 12 mm | 6.25 µg/mL (≈ 19.2 µM) | 12 mm | 6.25 µg/mL (≈ 19.2 µM) | 14 mm | 6.25 µg/mL (≈ 19.2 µM) | 11 mm | 12.5 µg/mL (≈ 38.4 µM) | 10 mm | 12.5 µg/mL (≈ 38.4 µM) | <10 mm | 25 µg/mL (≈ 76.8 µM) | 10 mm | 12.5 µg/mL (≈ 38.4 µM) | 11 mm | 12.5 µg/mL (≈ 38.4 µM) |
| COc1ccc2nc(C)cc(-n3cc(CN4CCCC4)nn3)c2c1 | 10 mm | 12.5 µg/mL (≈ 38.7 µM) | 10 mm | 12.5 µg/mL (≈ 38.7 µM) | 12 mm | 12.5 µg/mL (≈ 38.7 µM) | 11 mm | 12.5 µg/mL (≈ 38.7 µM) | 11 mm | 12.5 µg/mL (≈ 38.7 µM) | 11 mm | 12.5 µg/mL (≈ 38.7 µM) | 10 mm | 12.5 µg/mL (≈ 38.7 µM) | 10 mm | 12.5 µg/mL (≈ 38.7 µM) | 12 mm | 12.5 µg/mL (≈ 38.7 µM) | 10 mm | 12.5 µg/mL (≈ 38.7 µM) |
| COc1ccc2nc(C)cc(-n3cc(CN4CCCCC4)nn3)c2c1 | <10 mm | 50 µg/mL (≈ 148 µM) | 10 mm | 12.5 µg/mL (≈ 37 µM) | <10 mm | 50 µg/mL (≈ 148 µM) | <10 mm | 50 µg/mL (≈ 148 µM) | 10 mm | 12.5 µg/mL (≈ 37 µM) | 10 mm | 12.5 µg/mL (≈ 37 µM) | 10 mm | 12.5 µg/mL (≈ 37 µM) | 12 mm | 12.5 µg/mL (≈ 37 µM) | 10 mm | 12.5 µg/mL (≈ 37 µM) | 10 mm | 12.5 µg/mL (≈ 37 µM) |
| COc1ccc2nc(C)cc(-n3cc(CN4CCC(c5ccccc5)CC4)nn3)c2c1 | 10 mm | 12.5 µg/mL (≈ 30.2 µM) | 10 mm | 12.5 µg/mL (≈ 30.2 µM) | 12 mm | 12.5 µg/mL (≈ 30.2 µM) | 11 mm | 12.5 µg/mL (≈ 30.2 µM) | 11 mm | 12.5 µg/mL (≈ 30.2 µM) | <10 mm | 50 µg/mL (≈ 121 µM) | <10 mm | 50 µg/mL (≈ 121 µM) | <10 mm | 50 µg/mL (≈ 121 µM) | <10 mm | 50 µg/mL (≈ 121 µM) | <10 mm | 50 µg/mL (≈ 121 µM) |
| COc1ccc2nc(C)cc(-n3cc(CN4CCN(C)CC4)nn3)c2c1 | 16 mm | 6.25 µg/mL (≈ 17.7 µM) | 20 mm | 6.25 µg/mL (≈ 17.7 µM) | 14 mm | 6.25 µg/mL (≈ 17.7 µM) | 14 mm | 6.25 µg/mL (≈ 17.7 µM) | 16 mm | 6.25 µg/mL (≈ 17.7 µM) | 16 mm | 6.25 µg/mL (≈ 17.7 µM) | 18 mm | 6.25 µg/mL (≈ 17.7 µM) | 16 mm | 6.25 µg/mL (≈ 17.7 µM) | 14 mm | 6.25 µg/mL (≈ 17.7 µM) | 14 mm | 6.25 µg/mL (≈ 17.7 µM) |
| CCN1CCN(Cc2cn(-c3cc(C)nc4ccc(OC)cc34)nn2)CC1 | 18 mm | 6.25 µg/mL (≈ 17.1 µM) | 18 mm | 6.25 µg/mL (≈ 17.1 µM) | 12 mm | 6.25 µg/mL (≈ 17.1 µM) | 16 mm | 6.25 µg/mL (≈ 17.1 µM) | 12 mm | 6.25 µg/mL (≈ 17.1 µM) | 16 mm | 6.25 µg/mL (≈ 17.1 µM) | 14 mm | 6.25 µg/mL (≈ 17.1 µM) | 18 mm | 6.25 µg/mL (≈ 17.1 µM) | 12 mm | 6.25 µg/mL (≈ 17.1 µM) | 12 mm | 6.25 µg/mL (≈ 17.1 µM) |
| COc1ccc2nc(C)cc(-n3cc(CN4CCN(C(C)=O)CC4)nn3)c2c1 | 20 mm | 6.25 µg/mL (≈ 16.4 µM) | 18 mm | 6.25 µg/mL (≈ 16.4 µM) | 14 mm | 6.25 µg/mL (≈ 16.4 µM) | 12 mm | 6.25 µg/mL (≈ 16.4 µM) | 16 mm | 6.25 µg/mL (≈ 16.4 µM) | 14 mm | 6.25 µg/mL (≈ 16.4 µM) | 16 mm | 6.25 µg/mL (≈ 16.4 µM) | 16 mm | 6.25 µg/mL (≈ 16.4 µM) | 14 mm | 6.25 µg/mL (≈ 16.4 µM) | 10 mm | 6.25 µg/mL (≈ 16.4 µM) |
| COc1ccc2nc(C)cc(-n3cc(CN4CCN(C5CCCCC5)CC4)nn3)c2c1 | 10 mm | 12.5 µg/mL (≈ 29.7 µM) | 10 mm | 12.5 µg/mL (≈ 29.7 µM) | 10 mm | 12.5 µg/mL (≈ 29.7 µM) | 10 mm | 12.5 µg/mL (≈ 29.7 µM) | 10 mm | 12.5 µg/mL (≈ 29.7 µM) | <10 mm | 50 µg/mL (≈ 119 µM) | <10 mm | 50 µg/mL (≈ 119 µM) | <10 mm | 50 µg/mL (≈ 119 µM) | <10 mm | 50 µg/mL (≈ 119 µM) | <10 mm | 50 µg/mL (≈ 119 µM) |
